pIC50, pKd: −log10 of the molar value. Values after ≈ are worked out from the molar mass of the structure shown. Active and inactive are the calls of the source. The rule behind the calls is not given here.
How the values were obtained:
[1] = target: T1, S-adenosylmethionine synthase isoform type-2 (Homo sapiens, UniProt P31153); assay: Inhibition of recombinant human MAT2A expressed in baculovirus infected Sf9 cells assessed as S-adenosyl methionine production using L-methionine as substrate incubated for 60 mins followed by substrate addition and measured after 60 mins; conditions: for pIC50: read-out: IC50; for IC50: sf9
Target sequence in this assay (P31153 whole entry, canonical isoform): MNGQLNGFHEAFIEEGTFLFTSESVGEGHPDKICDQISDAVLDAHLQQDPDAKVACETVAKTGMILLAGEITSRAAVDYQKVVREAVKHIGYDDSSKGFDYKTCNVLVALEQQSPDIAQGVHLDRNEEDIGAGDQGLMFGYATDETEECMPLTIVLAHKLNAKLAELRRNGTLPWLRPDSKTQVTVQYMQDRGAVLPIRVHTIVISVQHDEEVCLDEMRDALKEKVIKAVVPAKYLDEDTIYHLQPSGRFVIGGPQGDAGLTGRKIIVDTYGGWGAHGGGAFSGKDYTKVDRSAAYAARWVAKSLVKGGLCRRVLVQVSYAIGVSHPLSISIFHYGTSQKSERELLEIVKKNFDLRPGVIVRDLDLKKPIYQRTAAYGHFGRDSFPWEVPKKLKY

[2] = target: T1, S-adenosylmethionine synthase isoform type-2; assay: Inhibition of recombinant human MAT2A expressed in baculovirus infected Sf9 cells assessed as S-adenosyl methionine production using L-methionine as substrate incubated for 60 mins followed by substrate addition and measured after 60 mins relative to control; design: concentration or dose not given beside the values
Target sequence in this assay (P31153 whole entry, looked up, canonical isoform): as the sequence (P31153 whole entry, canonical isoform) above

[3] = Plasma protein binding in human by ultracentrifugation; type: ADME, cell-free; conditions: read-out: PPB (converted)
Outline: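 Human plasma protein binding was determined by ultracentrifugation.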

[4] = Protein binding in human plasma assessed as unbound fraction; type: ADME, cell-free
cells = conditions: Homo sapiens, HCT-116, 72 h
[5] = Solubility of compound at pH 2; type: physicochemical; conditions: buffer
[6] = Solubility of compound at pH 7.4; type: physicochemical; conditions: buffer
HCT-116 = assay: cells; conditions: Homo sapiens, HCT-116, 96 h
[7] = target: T1, S-adenosylmethionine synthase isoform type-2; assay: Inhibition of MAT2A (unknown origin) enzymatic assay
Target sequence in this assay (P31153 whole entry, canonical isoform): as above

[8] = Stability in human liver microsomes assessed as extraction ratio; type: ADME, Microsome; conditions: read-out: ERH
[9] = target: T1, S-adenosylmethionine synthase isoform type-2; assay: Binding affinity to MAT2A (unknown origin) by surface plasmon resonance assay
Outline: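 SPR: His-tagged MAT2A was captured on CM5 chips via covalently coupled penta-anti-His IgG (~16 000 RU), to a capture level of ~7500 RU.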
Target sequence in this assay (P31153 whole entry, canonical isoform): as above

[10] = AUC (0 to 12 hrs) in MTAP-null KP4 cells xenografted mouse plasma treated po twice daily; type: ADME, organism-based; design: time < 12 hr, route oral; conditions: in vivo
[11] = AUC (0 to 12 hrs) in MTAP-null KP4 cells xenografted mouse measured in tumor treated po twice daily; type: ADME, organism-based, Neoplasm; design: time < 12 hr, route oral; conditions: in vivo
[12] = Permeability from apical to basolateral side in human Caco-2 cells; type: ADME, cell-based; conditions: read-out: permeability
[13] = Efflux ratio of apparent permeability from basolateral side to apical side over apical side to basolateral side in human Caco-2 cells; type: ADME, cell-based
[14] = Plasma protein binding in mouse by ultracentrifugation; type: ADME, cell-free; conditions: read-out: PPB (converted)
[15] = Cmax in MTAP-null KP4 cells xenografted mouse measured in tumor treated po twice daily; type: ADME, organism-based, Neoplasm; design: route oral
Outline: (§1)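 KP4 MTAP-null xenograft-bearing mice dosed orally twice daily. Cmax was determined in plasma (ng/mL) and tumor (ng/g) after 3 b.i.d. doses.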

[16] = Cmax in MTAP-null KP4 cells xenografted mouse plasma treated po twice daily; type: ADME, organism-based; design: route oral; outline: as §1

| pIC50 [1] | inhibition [2] | hepatic extraction ratio [8] | SMILES | also measured |
| --- | --- | --- | --- | --- |
| 7.24 | 91% |  | Cc1[nH]c2c(N3CCCCC3)c(-c3ccccc3)nn2c(=O)c1-c1ccc(O)cc1 | fraction unbound [3]: 0.001; fraction unbound [4]: 0.0009; pIC50 (cells): 7.00 |
| 6.59 | 85% |  | Cc1cc(=O)n2nc(-c3ccccc3)c(C3=CCCCC3)c2[nH]1 | solubility [5]: < 0.5 µM; solubility [6]: < 0.5 µM; pIC50 (HCT-116): 4.14; pIC50 (cells): 6.97 |
|  |  |  | Nc1cc(=O)n2nc(-c3ccccc3)c(-c3ccccc3)c2[nH]1 | IC50 [1]: Not Active |
| 6.99 | 66% |  | Cc1c(-c2ccc(O)cc2)c(=O)n2nc(-c3ccccc3)c(N3CCCCC3)c2n1C | fraction unbound [3]: 0.0154; fraction unbound [4]: 0.0154 |
|  |  |  | Cc1cc(=O)n2nc(C)c(-c3ccccc3)c2[nH]1 | pIC50 [7]: 3.21 |
| 8.10 | 93% | 0.83 | Cc1[nH]c2c(N3CCCCC3)c(-c3ccccc3)nn2c(=O)c1-c1ccc2c(c1)OCO2 |  |
| 7.48 | 93% | 0.54 | Cc1[nH]c2c(-c3ccccc3)c(-c3ccccc3)nn2c(=O)c1-c1ccc(O)cc1 |  |
| 7.35 | 92% | 0.79 | Cc1[nH]c2c(N3CCCCC3)c(-c3ccccc3)nn2c(=O)c1-c1ccc2[nH]cnc2c1 |  |
| 6.59 | 86% |  | Cc1cc(=O)n2nc(-c3ccccc3)c(N3CCCCC3)c2[nH]1 | solubility [5]: 61 µM (≈ 18.8 µg/mL); solubility [6]: 13 µM (≈ 4.01 µg/mL) |
| 5.94 | 84% |  | Cc1cc(=O)n2nc(-c3ccccc3)c(C3=CCCC3)c2[nH]1 | pIC50 (HCT-116): 4.09; pIC50 (cells): 6.23 |
| 6.82 | 93% |  | Cc1[nH]c2c(N3CCCCC3)c(-c3ccccc3)nn2c(=O)c1-c1ccccc1 |  |
| 5.88 | 95% |  | Cc1[nH]c2c(N3CCCCC3)c(-c3ccccc3)nn2c(=O)c1-c1cn[nH]c1 |  |
| 8.15 | 94% | 0.49 | O=c1c(-c2ccc3ncccc3c2)c(Nc2cc[nH]n2)[nH]c2c(-c3ccccc3)c(-c3ccccc3)nn12 | pIC50 (HCT-116): 6.28 |
| 7.08 | 94% | 0.75 | Cc1[nH]c2c(N3CCCCC3)c(-c3ccccc3)nn2c(=O)c1-c1ccc2[nH]c(N)nc2c1 |  |
| 6.17 | 88% |  | Cc1cc(=O)n2nc(-c3ccccc3)c(C3CCCC3)c2[nH]1 |  |
| 8.15 | 93% | 0.26 | O=c1c(-c2ccc(O)cc2)c(Nc2cc[nH]n2)[nH]c2c(-c3ccccc3)c(-c3ccccc3)nn12 | pIC50 (HCT-116): 6.28 |
| 7.60 | 96% |  | Cc1[nH]c2c(C3=CCCCC3)c(-c3ccccc3)nn2c(=O)c1-c1ccc2ncccc2c1 |  |
| 4.30 | inactive |  | Cc1cc(=O)n2nc(-c3cn[nH]c3)c(-c3ccccc3)c2[nH]1 |  |
| 5.82 | 69% |  | Cc1cc(=O)n2nc(-c3ccccc3)c(-c3ccccc3)c2[nH]1 | pKd [9]: 4.15; pIC50 [7]: 5.82 |
| 6.80 | 96% |  | Cc1[nH]c2c(C3=CCCC3)c(-c3ccccc3)nn2c(=O)c1-c1ccc2ncccc2c1 |  |
| 5.44 | 90% |  | Cc1cc(=O)n2nc(-c3ccccc3)c(-c3ccco3)c2[nH]1 |  |
| 4.78 | 70% |  | O=c1cc(Nc2ccccc2)[nH]c2c(-c3ccccc3)c(-c3ccccc3)nn12 |  |
| 5.15 | 79% |  | Cc1cc(=O)n2nc(-c3ccccc3)c(-c3ccccn3)c2[nH]1 |  |

| pIC50 [1] | inhibition [2] | hepatic extraction ratio [8] | SMILES | also measured |
| --- | --- | --- | --- | --- |
| 7.28 | 95% | 0.88 | Cc1[nH]c2c(N3CCCCC3)c(-c3ccccc3)nn2c(=O)c1-c1ccc2ncccc2c1 |  |
| 6.57 | 88% |  | O=c1cc(Nc2cc[nH]n2)[nH]c2c(-c3ccccc3)c(-c3ccccc3)nn12 |  |
| 7.18 | 93% | 0.66 | Cc1[nH]c2c(C3CCCCC3)c(-c3ccccc3)nn2c(=O)c1-c1ccc2ncccc2c1 |  |
| 5.44 | 54% |  | CCc1cc(=O)n2nc(-c3ccccc3)c(-c3ccccc3)c2[nH]1 |  |
| 7.96 | 93% | 0.51 | CCOC(=O)n1ccc(Nc2[nH]c3c(-c4ccccc4)c(-c4ccccc4)nn3c(=O)c2-c2ccc(OC)cc2)n1 | pIC50 (HCT-116): 6.37; pIC50 (cells): 7.82 |
| 5.72 | 76% |  | Cc1cc(=O)n2nc(-c3cccc(F)c3)c(-c3ccccc3)c2[nH]1 |  |
| 7.89 | 94% | 0.36 | COc1ccc(-c2c(Nc3cc[nH]n3)[nH]c3c(-c4ccccc4)c(-c4ccccc4)nn3c2=O)cc1 | pIC50 (HCT-116): 3.05; pIC50 (cells): 8.10 |
| 6.18 | 59% |  | Cc1cc(=O)n2nc(-c3ccccc3)c(C3CCCCC3)c2[nH]1 |  |
| 8.15 | 85% | 0.13 | COc1ccc(-c2c(Nc3ccccn3)[nH]c3c(-c4ccccc4)c(-c4ccccc4)nn3c2=O)cc1 | pIC50 (HCT-116): 6.10; pIC50 (cells): 7.60 |
| 8.00 | 94% | 0.11 | COc1ccc(-c2c(Nc3ccon3)[nH]c3c(C4=CCCCC4)c(-c4ccccc4)nn3c2=O)cc1 | pIC50 (HCT-116): 6.09; pIC50 (cells): 7.19 |
| 6.92 | 61% |  | Cc1c(-c2ccc3ncccc3c2)c(=O)n2nc(-c3ccccc3)c(-c3ccccc3)c2n1C | fraction unbound [3]: 0.009; fraction unbound [4]: 0.009 |
| 8.30 | 96% | 0.56 | COc1ccc(-c2c(Nc3cc[nH]n3)[nH]c3c(C4=CCCCC4)c(-c4ccccc4)nn3c2=O)cc1 | pIC50 (HCT-116): 7.10; pIC50 (cells): 7.68 |
|  |  |  | Cc1cc(=O)n2nc(C3=CCCCC3)c(-c3ccccc3)c2[nH]1 | IC50 [1]: Not Active |
| 6.80 | 91% |  | Cc1[nH]c2c(N3CCCCC3)c(-c3ccccc3)nn2c(=O)c1-c1ccncc1 |  |
| 8.40 | 88% | 0.7 | CCOC(=O)c1nnc(Nc2[nH]c3c(-c4ccccc4)c(-c4ccccc4)nn3c(=O)c2-c2ccc3ncccc3c2)o1 |  |
| 7.55 | 95% |  | COc1ccc(-c2c(Nc3cnccn3)[nH]c3c(C4=CCCCC4)c(-c4ccccc4)nn3c2=O)cc1 | pIC50 (HCT-116): 6.39; pIC50 (cells): 7.80 |
| 6.80 | 85% |  | Cc1[nH]c2c(N3CCCCC3)c(-c3ccccc3)nn2c(=O)c1-c1cscn1 |  |
| 7.01 | 95% | 0.16 | Cc1[nH]c2c(-c3ccccc3)c(-c3ccccc3)nn2c(=O)c1-c1ccc2ncccc2c1 | AUC [10]: 1650000 ng·h/g; AUC [11]: 372000 ng·h/g; solubility [5]: 67 µM (≈ 28.7 µg/mL); solubility [6]: 15 µM (≈ 6.43 µg/mL); Papp A→B [12]: 6.75 ×10⁻⁶ cm/s; efflux ratio [13]: 6; fraction unbound [3]: < 0.001; fraction unbound [14]: 0.0003; Cmax [15]: 32300 ng/g; Cmax [16]: 179 µg/mL; fraction unbound [4]: 0.0003 |
| 5.82 | 65% |  | Cc1cc(=O)n2nc(-c3ccco3)c(-c3ccccc3)c2[nH]1 |  |
| 8.40 | 92% | 0.55 | O=c1c(-c2ccc3ncccc3c2)c(Nc2cc[nH]n2)[nH]c2c(C3=CCCCC3)c(-c3ccccc3)nn12 | pIC50 (HCT-116): 7.14; pIC50 (cells): 7.74 |
| 5.39 | 85% |  | CC(=O)Nc1cc(=O)n2nc(-c3ccccc3)c(-c3ccccc3)c2[nH]1 |  |
| 4.91 | 92% |  | Cc1cc(=O)n2nc(-c3cccc(O)c3)c(-c3ccccc3)c2[nH]1 | pIC50 (HCT-116): 4.12; pIC50 (cells): 5.12 |
| 4.10 | 63% |  | Cc1cc(=O)n2nc(-c3nccs3)c(-c3ccccc3)c2[nH]1 |  |
